According to ChEMBL document CHEMBL4270638, “Sulfonyl-containing phenyl-pyrrolyl pentane analogues: Novel non-secosteroidal vitamin D receptor modulators with favorable physicochemical properties, pharmacokinetic properties and anti-tumor activity” (Eur J Med Chem, 2018):
In brackets after ≈: the same amount, converted by molar mass. Activity calls are given as the source filed them. The calls are words filed in the database; no cut-off is given here.

How the values were obtained:
[1] = test system: MCF7; assay: Induction of apoptosis in human MCF7 cells expressing VDR siRNA assessed as late apoptotic cells at 1 uM after 24 hrs by Annexin-V-FITC/propidium iodide staining based flow cytometry (reference value: 1.01%); type: functional
[2] = test system: BXPC-3; assay: Antiproliferative activity against human BxPC3 cells after 24 hrs by MTT assay; type: functional, cell-based; conditions: BXPC-3, 24 h
[3] = test system: MCF7; assay: Antiproliferative activity against human MCF7 cells after 24 hrs by MTT assay; type: functional, cell-based; conditions: MCF7, 24 h
[4] = test system: MCF7; assay: Induction of apoptosis in human MCF7 cells expressing scrambled siRNA assessed as necrotic cells at 1 uM after 24 hrs by Annexin-V-FITC/propidium iodide staining based flow cytometry (reference value: 0.16%); type: functional
[5] = test system: MCF7; assay: Cell cycle arrest in human MCF7 cells expressing VDR siRNA assessed as accumulation at G0/G1 phase at 1 uM after 24 hrs by propidium iodide staining based flow cytometry (reference value: 49.17%); type: functional
[6] = test system: MCF7; assay: Cell cycle arrest in human MCF7 cells expressing VDR siRNA assessed as accumulation at G2/M phase at 1 uM after 24 hrs by propidium iodide staining based flow cytometry (reference value: 17.57%); type: functional
[7] = test system: MCF7; assay: Induction of apoptosis in human MCF7 cells expressing VDR siRNA assessed as early apoptotic cells at 1 uM after 24 hrs by Annexin-V-FITC/propidium iodide staining based flow cytometry (reference value: 0.49%); type: functional
[8] = test system: MCF7; assay: Induction of apoptosis in human MCF7 cells expressing scrambled siRNA assessed as live cells at 1 uM after 24 hrs by Annexin-V-FITC/propidium iodide staining based flow cytometry (reference value: 97.93%); type: functional
[9] = test system: MCF7; assay: Cell cycle arrest in human MCF7 cells expressing VDR siRNA assessed as accumulation at S phase at 1 uM after 24 hrs by propidium iodide staining based flow cytometry (reference value: 32%); type: functional
[10] = test system: MCF7; assay: Induction of apoptosis in human MCF7 cells expressing scrambled siRNA assessed as early apoptotic cells at 1 uM after 24 hrs by Annexin-V-FITC/propidium iodide staining based flow cytometry (reference value: 0.93%); type: functional
[11] = test system: MCF7; assay: Cell cycle arrest in human MCF7 cells expressing scrambled siRNA assessed as accumulation at G2/M phase at 1 uM after 24 hrs by propidium iodide staining based flow cytometry (reference value: 19.6%); type: functional
[12] = test system: MCF7; assay: Induction of apoptosis in human MCF7 cells expressing scrambled siRNA assessed as late apoptotic cells at 1 uM after 24 hrs by Annexin-V-FITC/propidium iodide staining based flow cytometry (reference value: 0.98%); type: functional
[13] = test system: PC-3; assay: Antiproliferative activity against human PC3 cells after 24 hrs by MTT assay; type: functional, cell-based; conditions: PC-3, 24 h
[14] = test system: MCF7; assay: Cell cycle arrest in human MCF7 cells expressing scrambled siRNA assessed as accumulation at S phase at 1 uM after 24 hrs by propidium iodide staining based flow cytometry (reference value: 29.79%); type: functional
[15] = test system: MCF7; assay: Induction of apoptosis in human MCF7 cells expressing VDR siRNA assessed as live cells at 1 uM after 24 hrs by Annexin-V-FITC/propidium iodide staining based flow cytometry (reference value: 98.35%); type: functional
[16] = Half life in rat liver microsomes in presence of NADPH by HPLC method; type: ADME, microsome
Outline: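 Compounds incubated with rat liver microsomes plus NADPH. Remaining compound quantified by HPLC at 0, 5, 10, 20, 30, 45, 60 and 90 min, and half-life calculated.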

[17] = Solubility of the compound in water at pH 7.4 by HPLC method; type: physicochemical
Outline: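 Aqueous solubility measured at pH 7.4, with samples quantified by HPLC.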

[18] = test system: MCF7; assay: Cell cycle arrest in human MCF7 cells expressing scrambled siRNA assessed as accumulation at G0/G1 phase at 1 uM after 24 hrs by propidium iodide staining based flow cytometry (reference value: 49.28%); type: functional
[19] = test system: MCF7; assay: Induction of apoptosis in human MCF7 cells expressing VDR siRNA assessed as necrotic cells at 1 uM after 24 hrs by Annexin-V-FITC/propidium iodide staining based flow cytometry (reference value: 0.15%); type: functional
[20] = test system: MCF7; assay: Antiproliferative activity against human MCF7 cells expressing VDR siRNA assessed as reduction in BrdU incorporation after 16 hrs by ELISA; type: functional, cell-based; conditions: MCF7, 16 h
[21] = test system: MCF7; assay: Antitumor activity against human MCF7 cells xenografted in Balb/c nude mouse assessed as reduction in tumor growth at 10 mg/kg, ip administered three times a week for three weeks starting from day 7 after tumor cell inoculation; type: functional, organism-based
Outline: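 […] BALB/c-nu mice, 10 weeks old. 1×10^7 MCF-7 cells injected into the left fourth mammary fat pad; dosing began at about 50 mm3 tumour volume (day 7), n = 5 per group. Dosed ip at 10 mg/kg in ethanol/EL/saline 1:1:18, three times weekly for three weeks. Tumour volume by calipers = length × width² × 0.5; tumour weight and body weight recorded.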

[22] = target: T1, Retinoic acid receptor RXR-alpha/Vitamin D3 receptor (Homo sapiens, UniProt P11473+P19793); assay: Transactivation of recombinant human VDR/RXRalpha expressed in HEK293 cells after 24 hrs by Dual-luciferase reporter gene assay; type: cell-based
T1 sequence (P11473 whole entry): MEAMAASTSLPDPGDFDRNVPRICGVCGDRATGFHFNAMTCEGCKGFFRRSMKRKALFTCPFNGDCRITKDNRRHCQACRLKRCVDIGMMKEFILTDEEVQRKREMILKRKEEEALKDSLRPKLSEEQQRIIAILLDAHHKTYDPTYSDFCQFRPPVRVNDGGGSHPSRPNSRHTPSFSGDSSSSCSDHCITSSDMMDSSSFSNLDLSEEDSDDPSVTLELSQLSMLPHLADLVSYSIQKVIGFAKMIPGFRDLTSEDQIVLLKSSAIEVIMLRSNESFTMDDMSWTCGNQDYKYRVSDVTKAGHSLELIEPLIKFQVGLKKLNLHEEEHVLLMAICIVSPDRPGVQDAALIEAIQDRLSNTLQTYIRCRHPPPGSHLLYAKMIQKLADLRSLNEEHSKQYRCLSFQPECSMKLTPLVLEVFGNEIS
T1 sequence (P19793 whole entry): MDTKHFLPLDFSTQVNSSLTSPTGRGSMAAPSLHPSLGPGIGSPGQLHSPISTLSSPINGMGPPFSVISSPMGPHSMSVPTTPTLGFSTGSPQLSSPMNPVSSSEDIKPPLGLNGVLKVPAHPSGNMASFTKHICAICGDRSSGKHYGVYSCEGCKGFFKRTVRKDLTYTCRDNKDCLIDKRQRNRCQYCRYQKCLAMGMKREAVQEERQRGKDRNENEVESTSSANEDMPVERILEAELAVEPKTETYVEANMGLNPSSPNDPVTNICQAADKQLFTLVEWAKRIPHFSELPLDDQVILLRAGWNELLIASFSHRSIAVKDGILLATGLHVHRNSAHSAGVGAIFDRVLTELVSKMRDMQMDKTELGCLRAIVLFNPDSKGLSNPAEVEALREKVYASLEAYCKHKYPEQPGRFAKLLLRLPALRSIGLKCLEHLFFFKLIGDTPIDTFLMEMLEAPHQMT

[23] = Clearance in Sprague-Dawley rat at 20 mg/kg, ip by HPLC method; type: ADME, organism-based; conditions: in vivo
Outline: (§1)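 Male Sprague-Dawley rats, 180–220 g, n = 3 per group. Dosed iv at 5 mg/kg or ip at 20 mg/kg in ethanol/EL/saline (1:1:18). Plasma sampled at 0, 0.083, 0.167, 0.25, 0.5, 1, 2, 4, 8, 12 and 24 h and centrifuged 12000 rpm for 10 min. Plasma drug measured by HPLC; parameters by PK modelling; mean ± SD.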

[24] = Half life in Sprague-Dawley rat at 20 mg/kg, ip by HPLC method; type: ADME, organism-based; conditions: in vivo; outline: as §1
[25] = AUC in Sprague-Dawley rat at 20 mg/kg, ip by HPLC method; type: ADME, organism-based; conditions: in vivo; outline: as §1
[26] = Mean residence time in Sprague-Dawley rat at 20 mg/kg, ip by HPLC method; type: ADME, organism-based; conditions: in vivo; outline: as §1
[27] = target: T2, Vitamin D3 receptor (Homo sapiens, UniProt P11473); assay: Displacement of fluormone VDR red from human full-length VDR after 4 hrs by fluorescence polarization assay
T2 sequence (P11473 whole entry): T1 sequence (P11473 whole entry)

[28] = Half life in Sprague-Dawley rat at 5 mg/kg, iv by HPLC method; type: ADME, organism-based; conditions: in vivo; outline: as §1
[29] = Bioavailability in Sprague-Dawley rat at 20 mg/kg, ip by HPLC method; type: ADME, organism-based; conditions: in vivo; outline: as §1
[30] = AUC in Sprague-Dawley rat at 5 mg/kg, iv by HPLC method; type: ADME, organism-based; conditions: in vivo; outline: as §1
[31] = Clearance in Sprague-Dawley rat at 5 mg/kg, iv by HPLC method; type: ADME, organism-based; conditions: in vivo; outline: as §1
[32] = Mean residence time in Sprague-Dawley rat at 5 mg/kg, iv by HPLC method; type: ADME, organism-based; conditions: in vivo; outline: as §1

SMILES | Activity [1] | IC50 [2] | IC50 [3] | Activity [4] | Activity [5] | Activity [6] | Activity [7] | Activity [8] | Activity [9] | Activity [10] | Activity [11] | Activity [12] | IC50 [13] | Activity [14] | Activity [15] | half-life [16] | solubility [17] | Activity [18] | Activity [19] | other results
CCN(CC)CCNC(=O)c1cc(C(CC)(CC)c2ccc(OCSC)c(C)c2)cn1CC | 1.91% | 4.11 µM | 4.64 µM | 0.39% | 51.44% | 16.92% | 0.91% | 95.2% | 30.37% | 1.17% | 12.37% | 3.24% | 9.54 µM | 30.52% | 96.68% | 0.802 h | 198 µg/mL (≈ 418 µM) | 55.62% | 0.5% | 
CCN(CC)CCNC(=O)c1ccc(C(CC)(CC)c2ccc(OCSc3ccccc3)c(C)c2)n1CC | 1.78% | 5.67 µM | 4.9 µM | 0.35% | 51.65% | 17.07% | 0.71% | 96.21% | 30.12% | 0.59% | 11.15% | 2.85% | 2.23 µM | 31.59% | 97.03% | 0.895 h | 25.6 µg/mL (≈ 47.8 µM) | 55.65% | 0.47% | 
CCn1c(C(=O)N[C@@H](C)CO)ccc1C(CC)(CC)c1ccc(OCC(O)C(C)(C)C)c(C)c1 (some centres undefined) | 1.79% | 15.8 µM | 18.2 µM | 0.26% | 51.05% | 18.59% | 0.99% | 95.55% | 29.44% | 1.31% | 11.69% | 2.88% | 8.5 µM | 31.41% | 96.87% | 0.429 h | 1.7 µg/mL (≈ 3.6 µM) | 55.43% | 0.35% | IC50 [20]: > 50 µM; Activity [21]: Active; EC50 [22]: 0.00681 µM; CL/F [23]: 55.2 mL/min; half-life [24]: 3.47 h; AUC [25]: 6040 ng·h/mL; MRT [26]: 5.5 h; IC50 [27]: 0.115 µM; half-life [28]: 2.89 h; bioavailability [29]: 32.5%; AUC [30]: 4650 ng·h/mL; clearance [31]: 18 mL/min; MRT [32]: 5.54 h
CCN(CC)CCNC(=O)c1cc(C(CC)(CC)c2ccc(OCSc3ccccc3)c(C)c2)cn1CC | 1.91% | 5.37 µM | 4.7 µM | 0.9% | 50.29% | 17.3% | 0.58% | 94.44% | 30.97% | 1.01% | 11.15% | 3.65% | 2.62 µM | 31.75% | 97.14% | 1.19 h | 0.6 µg/mL (≈ 1.12 µM) | 55.79% | 0.37% | 
